The results in this text go back to ChEMBL document CHEMBL3120115, “Synthesis and biological evaluation of 2-oxonicotinonitriles and 2-oxonicotinonitrile based nucleoside analogues” (Eur J Med Chem, 2014).

The nature of data set [1]: Selectivity index, ratio of CC50 for cytotoxicity to EC50 for Influenza A virus H3N2. Format: toxicity. The settings on record: read-out: Ratio CC50/EC50. In a few lines:
(§1)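 CC50 is the concentration at which 50% of cells die, and EC50 is the concentration inhibiting 50% of viral infection. SI is calculated as the CC50/EC50 ratio.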

Data set [2] relates to West Nile virus. As to the kind of experiment: Antiviral activity against West Nile virus by visual/neutral red test. The format is functional, organism-based.
Data set [3] deals with Hepatitis C virus. As to the kind of experiment: Antiviral activity against Hepatitis C virus assessed as inhibition of viral infection by RNA replicon assay. Format: functional, organism-based, Hepacivirus hominis. Background: A replicon is a self-replicating genome or part of one, used to study replication in cells.
For data set [4], the system named is Human alphaherpesvirus 1. Put plainly: Antiviral activity against HSV1 assessed as inhibition of viral infection. The format is functional, organism-based.
A short description of data set [5]: Selectivity index, ratio of CC50 for cytotoxicity to EC50 for Influenza A virus H1N1. The format is toxicity. The settings on record: read-out: Ratio CC50/EC50. In a few lines:
as §1

Data set [6] relates to Human alphaherpesvirus 2. Put plainly: Antiviral activity against HSV2 assessed as inhibition of viral infection. The format is functional, organism-based.
The subject of data set [7] is Hepatitis B virus. As to the kind of experiment: Antiviral activity against Hepatitis B virus assessed as inhibition of viral infection by DNA virion assay. The format is functional, organism-based.
Data set [8] is described as follows: Selectivity index, ratio of CC50 for cytotoxicity to EC50 for HSV1. The note with it: read-out: Ratio CC50/EC50. The format is toxicity. In a few lines:
as §1

The subject of data set [9] is Influenza A virus. Put plainly: Antiviral activity against Influenza A virus H5N1 by cytopathy assay. Format: functional, organism-based.
For data set [10], the system named is SARS-CoV. As to the kind of experiment: Antiviral activity against SARS coronavirus by visual/neutral red test. The format is functional, organism-based. The note with it: Severe acute respiratory syndrome-related coronavirus.
In data set [11] the test system is Influenza B virus. Put plainly: Antiviral activity against Influenza B virus by cytopathy assay. Format: functional, organism-based.
For data set [12], the system named is Influenza A virus. As to the kind of experiment: Antiviral activity against Influenza A virus H1N1 by cytopathy assay. Format: functional, organism-based.
Data set [13] can be described thus: Selectivity index, ratio of CC50 for cytotoxicity to EC50 for HSV2. The format is toxicity. The note with it: read-out: Ratio CC50/EC50. A digest of the protocol:
as §1

Data set [14] deals with Influenza A virus. Put plainly: Antiviral activity against Influenza A virus H3N2 by cytopathy assay. Format: functional, organism-based.
Data set [15] in a line: Selectivity index, ratio of CC50 for cytotoxicity to EC50 for Influenza A virus H5N1. The format is toxicity. The note with it: read-out: Ratio CC50/EC50. A digest of the protocol: as §1
Data set [16] can be described thus: Selectivity index, ratio of CC50 for cytotoxicity to EC50 for Influenza B virus. Format: toxicity. The settings on record: read-out: Ratio CC50/EC50. In a few lines:
as §1

A short description of data set [17]: Selectivity index, ratio of CC50 for cytotoxicity to EC50 for SARS coronavirus. Format: toxicity. The note with it: read-out: Ratio CC50/EC50. In a few lines: as §1
Data set [18] deals with SARS-CoV. As to the kind of experiment: Antiviral activity against SARS coronavirus by visual method. Format: functional, organism-based. The settings on record: Severe acute respiratory syndrome-related coronavirus.

pEC50: −log10 of the molar value.

On to `N#Cc1c(-c2cccs2)cc(-c2cccs2)nc1O`, for which the selectivity ratio is more than 4.2 in data set [1], more than 3.1 in data set [5], less than 4.7 in data set [8] and less than 4.8 in [13]. Further, the pEC50 (commonly the negative decadic logarithm of the EC50, by convention in mol/L) in [2] is less than 5.34; in data set [3], less than 4.00; in [4] it was less than 4.92; in data set [6], less than 4.92; in data set [7], less than 4.00; in [9], less than 4.00. Further, the pEC50 in data set [10] is less than 4.00; in data set [11] it was less than 4.00; in data set [12] it was 4.49; in [14], 4.80.

Take `NC(=O)c1ncn([C@@H]2O[C@H](CO)[C@@H](O)[C@H]2O)n1` [RIBAVIRIN]: the selectivity ratio in data set [1] is more than 160; in data set [5], more than 32; in data set [15], more than 76; in data set [16] it was more than 130. Also, the pEC50 was 5.38 in [9], 5.62 in data set [11], 5.00 in data set [12] and 5.70 in data set [14].

Regarding `CC(=O)OC[C@H]1O[C@@H](n2c(-c3cccs3)cc(-c3cccs3)c(C#N)c2=O)[C@H](OC(C)=O)[C@@H](OC(C)=O)[C@H]1OC(C)=O`, the pEC50 was less than 5.44 in data set [2]; less than 4.00 in [3]; less than 4.22 in [4]; less than 4.22 in [6]; less than 4.00 in data set [7]; less than 4.72 in data set [9]. Besides, the pEC50 in [10] was 5.00; in data set [11], less than 4.92; in [12] it was less than 4.55; in data set [14], less than 4.49. For the same compound, the results for the selectivity ratio in data set [17], in data set [8] and in data set [13] were 1.9, less than 2.4 and less than 2.4, respectively.

With `CC(=O)OC[C@H]1O[C@@H](n2c(-c3ccccn3)cc(-c3ccc(Cl)cc3)c(C#N)c2=O)[C@H](OC(C)=O)[C@@H](OC(C)=O)[C@@H]1OC(C)=O`, the selectivity ratio in data set [1] was more than 4.2; in data set [15] it was 1.3; in data set [17], 4.3; in data set [8], 1; in data set [13], 1. Besides, the pEC50 in data set [2] is less than 5.29; in data set [3], less than 4.00; in [4] it was less than 3.52; in [6], less than 3.52; in data set [7] it was less than 4.00; in data set [9], 5.49. For the same compound, the pEC50 in data set [11] was less than 5.49; in [18] it was 5.08; in data set [14], 4.62.

As for `N#Cc1c(-c2ccc(Cl)cc2)cc(-c2ccccn2)[nH]c1=O`, the pEC50 was less than 5.66 in [2]; less than 4.00 in data set [3]; less than 3.52 in data set [4]; less than 3.52 in [6]; less than 4.00 in [7]; less than 4.00 in data set [9]. Further, the pEC50 is less than 6.49 in data set [10], less than 4.44 in data set [11], 4.59 in [12] and less than 5.59 in [14]. In addition, the selectivity ratio in [5] was more than 3.8; in [8], 1; in [13] it was 1.
